# APP 5'UTR act = activates APP 5'UTR luciferase reporter; SH-SY5Y APP 5'UTR luciferase reporter, luminescence; zero percent = DMSO vehicle wells; activation, % at 2 µM; 190,000 compounds, 1% hits;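 active means activation above a set limit, based on mean plus 3 SD of controls, cut at about 140% in these data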
# FLuc inh counter = counter-screen for luciferase assay inhibitors: firefly luciferase inhibition | P08659 | ATPLite firefly luciferase biochemical luminescence, 10 min | inhibition, % at 10 µM | 200,000 compounds, 1.5% hits;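 active means inhibition above about 50% when tested at 10 µM, limit read from the data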
# Target sequence (P08659 whole entry, looked up): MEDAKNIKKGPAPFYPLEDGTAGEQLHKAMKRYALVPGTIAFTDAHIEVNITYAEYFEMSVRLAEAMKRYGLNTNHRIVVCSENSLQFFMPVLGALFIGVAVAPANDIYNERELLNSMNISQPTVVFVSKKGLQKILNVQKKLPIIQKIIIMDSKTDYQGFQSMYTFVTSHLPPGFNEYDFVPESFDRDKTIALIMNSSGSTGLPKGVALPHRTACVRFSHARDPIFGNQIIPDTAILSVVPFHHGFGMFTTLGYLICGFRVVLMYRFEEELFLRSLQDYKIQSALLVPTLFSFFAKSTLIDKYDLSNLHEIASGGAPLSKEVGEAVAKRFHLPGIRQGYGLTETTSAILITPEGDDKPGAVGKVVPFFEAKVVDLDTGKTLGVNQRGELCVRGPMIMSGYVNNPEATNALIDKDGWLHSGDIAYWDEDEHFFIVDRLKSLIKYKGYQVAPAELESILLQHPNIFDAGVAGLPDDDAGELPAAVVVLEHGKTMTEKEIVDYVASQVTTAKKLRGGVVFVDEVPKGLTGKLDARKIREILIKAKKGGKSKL
# FLuc act counter = affects firefly luciferase, flagging false hits in luciferase stimulation screens | P08659 | ATPlite luciferase biochemical, luminescence, 10 min; 0 = ATP-free wells, 1 = DMSO control | activation factor at 10 µM | 200,000 tested, under 10 active | AID 1027;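 active means luciferase activation factor, scaled between plate controls, of at least 2 with compound at 10 µM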
#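 test system = cell-free luciferase reagent | medium = PBS as buffer for the ATP substrate | dosing = test compounds dosed from 2 mM stocks in 100% DMSO | incubation = 10 min at ambient temperature | detection = luminescence measurement of luciferase light output | benchmarks = low control with PBS replacing ATP, high control enzyme plus ATP without compound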
# NF-kB expr up = compounds increasing NF-kB expression in human neuronal cells; fold change at 12.5 µM; 190,000 compounds, 1.6% hits; AID 1239; NF-kB reporter expression; hits give high values; in the data active means fold change above about 3.3
# Pf gametocyte = inhibitors of late stage P. falciparum gametocyte viability; P. falciparum stage V gametocytes, ATP luminescence, 24 h; inhibition, % at 10.9 µM; 150,000 compounds, 0.065% hits; AID 743093;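 active means inhibition above the mean plus 3 SD of compounds within the control limits, set per campaign, cut at about 38% in these data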;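 further: 0% = DMSO wells and 100% = medium only without gametocytes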
# STAT1 activator = STAT1 signaling activation; NIH 3T3 STAT1-luciferase reporter, IFN-gamma, luminescence; 100% = IFN-gamma alone, no compound; activation (% of control), % at 5.5 µM; 200,000 compounds, 2.6% hits;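 active means activation above the screen-wide mean activation plus 3 SD, cut at about 130% in these data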;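 further: raw ratio to IFN-gamma control signal so 100% means no change and 0% no light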
# An asterisk follows results filed as active; . = not tested or not shown. An excerpt weighted towards active compounds, which were near 3.5% of everything screened.
SMILES,APP 5'UTR act,FLuc inh counter,FLuc act counter,NF-kB expr up,Pf gametocyte,STAT1 activator
Cc1ccc(CSc2nnc(SCC(=O)N/N=C/C=C/c3ccco3)s2)cc1,-22,16,0.8,0.9,9,108
CC(C)Cc1ccc(/C=C/C(=O)N2CCCCC2)cc1,86,14,0.9,4.2*,11,139*
COc1ccc(OC)c(C(=O)c2coc3ccc(OC(C)=O)cc23)c1,14,-6,1.1,1.4,.,101
O=C(COc1ccccc1F)N/N=C1\CCCc2ccccc21,48,15,0.9,3,-53,139*
CC(C)C(=O)NC(=S)Nc1ccccc1C(=O)NC1CCCCC1,-2,-5,1,1.2,52*,101
Cc1cc(OCC(=O)N2CCCCCC2)ccc1[N+](=O)[O-],57,-8,1.1,1.8,-8,138*
Cc1cccc(-c2nc(C#N)c(NCc3ccco3)o2)c1,.,.,.,.,-9,.
CCOC(=O)C1(CC2CC2)CCN(Cc2cnc(-c3ccc(OC)cc3)nc2)CC1,-3,-8,1.1,1.1,4,92
Clc1ccc(-n2ncc3c(N4CCCCCC4)ncnc32)cc1,27,83*,0.2,0.23,.,99
COc1ccc(C2=C(N)c3ccccc3C2=O)cc1,61,57*,0.4,2,.,133*
Cc1[nH]c2ccccc2c1/C=N\NC(=O)CNc1ccc2c(c1)OCO2,3,6,0.9,1.1,7,91
Cc1ccccc1C(=O)NC(=S)Nc1ccccc1C(F)(F)F,6,71*,0.3,1.4,.,109
Nc1ccccc1C(=O)N=Nc1[nH]c(N)c2ccccc12,54,79*,0.2,2.3,1,111
OCC1(CCOc2ccccc2)CCN(Cc2ccc(OC(F)F)cc2)CC1,.,.,.,.,-1,.
CCOc1ccc(NC(=O)Nc2cccnc2)cc1,47,77*,0.2,1.6,-8,106
CNS(=O)(=O)c1cccc(C(=O)OCc2csc(-c3ccccc3)n2)c1,17,1,1,1.1,.,112
Cc1ccc(C(=O)/C=C/c2c[nH]c3ccccc23)cc1,62,13,0.9,3.5*,.,118
O=c1sc(Nc2ccccc2)nc2ccsc12,66,2,1,2.5,6,137*
CCOC(=O)c1c(C)[nH]c(C(=O)Nc2ccc3c(c2)OCO3)c1C,164*,25,0.8,7.8*,.,141*
Cc1ccc(C(=O)OCC(=O)N2CCc3ccccc32)cc1,9,31,0.7,2.3,.,129*
CC(C)CCNC(=O)NC(=O)CSc1nnc(-c2ccccc2Br)o1,16,-7,1.1,1.2,.,100
CCOc1cc(/C=N/NC(=O)c2cccs2)cc([N+](=O)[O-])c1O,70,5,0.9,0.92,.,129*
O=C(O)c1ccc(NC(=O)c2cn(-c3ccccc3)nc2-c2ccc(Br)cc2)cc1,13,-3,1,1.1,-5,119
O=C1CC2(CCCC2)Oc2ccc(F)cc21,.,.,.,.,-15,.
COc1cc(NC(=O)c2cc3nc(C)cc(C)n3n2)c(OC)cc1Cl,60,10,0.9,1.5,20,132*
SMILES,APP 5'UTR act,FLuc inh counter,FLuc act counter,NF-kB expr up,Pf gametocyte,STAT1 activator
CCOC(=O)c1c(C)n(-c2ccc(C)cc2)c2c(C(C(C)=O)C(=O)O)c(Br)c(O)c(O)c12 (centres undefined),-5,0,1,0.71,5,102
Cc1cc(SCC(=O)Nc2cccc(S(=O)(=O)N3CCOCC3)c2)nc2ccccc12,-12,0,1,1.2,8,94
CCOC(=O)Nc1sc(C)nc1-c1ccccc1,5,-8,1.1,1,18,104
N#Cc1nc(-c2ccc(F)cc2)oc1NCc1ccco1,.,.,.,.,-6,.
C/C(CCS(=O)(=O)c1ccccc1)=N/O,-3,4,1,1.1,38*,97
Cc1ccc(Nc2nc(COC(=O)C3CC3)cs2)cc1,95,53*,0.5,3.6*,.,125
O=C(NCCCn1ccnc1)c1ccc(S(=O)(=O)Nc2ccccc2)cc1,.,.,.,.,-4,.
Cc1ccccc1NC(=O)c1onc2c1CCCC2,94,63*,0.4,3.6*,.,142*
C=CCN(C(=O)c1cccc(S(=O)(=O)N2CCN(C)CC2)c1)c1nc(-c2ccccc2)cs1,-23,-10,1.1,1.2,6,96
CCCc1nnc(NC(=O)c2cccc(OC)c2)s1,37,6,0.9,2.2,.,134*
COc1ccc(C2(C)NC(=O)N(Cc3cc(Cl)cc4c3OCOC4)C2=O)cc1OC (centres undefined),21,-5,1.1,0.76,-1,98
COc1cc(OC)cc(C(=O)Nn2c(C)nc3ccccc3c2=O)c1,-1,-4,1,0.49,-26,101
Cc1ccc2c(Cl)c(C(=O)Nc3cccnc3)sc2c1,169*,66*,0.3,2.8,4,122
O=c1oc2ccccc2cc1-c1nc2c(s1)CCc1ccccc1-2,.,1,1,0.96,7,104
O=C(Nc1nccs1)c1ccc(-c2ccc(Cl)cc2Cl)o1,126,69*,0.3,2.3,4,146*
O=C(Nc1ccc(Br)cc1)C1OCCc2ccccc21 (centres undefined),.,.,.,.,16,.
Cc1ccc(-c2nc(-c3ccccc3)no2)cc1,132,78*,0.2,10*,.,148*
CCCc1cc(=O)n2c([nH]c3ccccc32)c1C#N,-6,66*,0.3,1.2,.,94
C/C(=N\Nc1cccc2cccnc12)c1ccc(C)cc1,137*,62*,0.4,4.2*,14,137*
Nc1nc2ccccc2n1C(=O)c1ccccc1,161*,90*,0.1,3.2,10,73
Cc1ccc(C(=O)/C=C2\NCCNC2=O)cc1,109,67*,0.3,5*,.,131*
CC(C)(C)c1ccc(-c2noc(CCC(=O)NCC3CCCO3)n2)cc1 (centres undefined),-60,64*,0.4,2.7,-14,90
O=C(Nc1ccccc1O)c1ccc(Cl)cc1,43,20,0.8,5.7*,-35,92
Cc1nn(-c2ccccc2)c(N2CCCCC2)c1/C=N/O,0,-2,1,0.92,14,94
CCOC(=O)c1cnc(SCc2ccc(C)cc2)nc1N,18,-8,1.1,2.2,-10,140*
SMILES,APP 5'UTR act,FLuc inh counter,FLuc act counter,NF-kB expr up,Pf gametocyte,STAT1 activator
O=C(NC1CC1)C1=C[C@@H](c2ccc3c(c2)OCO3)C[C@@H](OCc2ccc(CO)cc2)O1,-4,-2,1,1,-16,99
COc1cc(/C=N/Nc2nc3ccccc3o2)cc(OC)c1O,18,13,0.9,0.93,-25,101
CCOc1ccc(NC(=O)Nc2cccc(C(=O)O)c2)cc1,-70,92*,0.1,1.9,12,10
CC(C)(C)N1CSC(=S)N(Cc2ccccc2)C1,-14,-7,1.1,4.5*,2,99
CCN(CC)c1ccc(/C=C/C(=O)C2C(=O)C=C(C)OC2=O)cc1 (centres undefined),164*,49,0.5,1.9,-7,138*
O=C(CCCSc1nc2ccccc2c(=O)[nH]1)c1ccccc1,6,-5,1,0.89,2,100
CCS(=O)(=O)N1CCN(c2cnn(-c3ccccc3)c(=O)c2Cl)CC1,-6,3,1,1,18,98
